This is an account of results in ChEMBL document CHEMBL1240369, “Antiviral efficacy of the novel compound BIT225 against HIV-1 release from human macrophages” (Antimicrob Agents Chemother, 2010).

Series [1] deals with Human immunodeficiency virus 1. The series is described as follows: Inhibition of HIV1 Vpu ion channel activity. Put shortly: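 Planar lipid bilayer of POPE:POPC (50:50) in n-decane, with 50 mM KCl in 10 mM MES […] in both chambers. Synthetic Vpu peptide (150 ng) was added to cis and trans sides with stirring. K+ current appeared at −100 mV and was recorded at −40 mV, filtered at 1 kHz. Mean currents were taken over 10–30 s before and after compound (40 μM).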

Series [2] in a line: Cytotoxicity against human TZM-bl cells assessed as cell viability up to 20 uM by MTT assay. In kind it is cell-based. (In general: Tetrazolium dyes change colour on reduction, which living cells bring about.)
Series [3] is described as follows: Inhibition of Vpu ion channel in HIV1 92UG029 in human MDM assessed as inhibition of vrius release. Also noted: species or system Human immunodeficiency virus 1.
The nature of series [4]: Inhibition of Vpu ion channel in HIV1 98IN017 in human MDM assessed as inhibition of vrius release. Also on record: species or system Human immunodeficiency virus 1.
A short description of series [5]: Inhibition of Vpu ion channel in HIV1 MDR3761 in human MDM assessed as inhibition of vrius release. Also noted: species or system Human immunodeficiency virus 1.
The nature of series [6]: Selectivity index, ratio of TC50 for human MDM cells to EC50 for HIV1 Ba-L infected in human MDM cells. In kind it is toxicity, cell-based. The settings on record: read-out: Selectivity Index. A digest of the protocol:
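Day-14 adherence-derived MDM from seronegative donors were infected with HIV-1Ba-L for 3 h, PBS-washed thrice, and cultured in DMEM10+ with compound (10 to 0 μM; DMSO vehicle). EC50 came from nonlinear regression of day-7 supernatant RT activity as % virus control (n = 6, triplicates). TC50 came from day-7 MTT (A560, % DMSO control), range extended to 1,000 μM (n = 3). SI = TC50/EC50.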

The nature of series [7]: Selectivity index, ratio of TC50 for human MDM cells to EC50 for HIV1 93BR029 infected in human MDM cells. As to conditions: read-out: Selectivity Index. In kind it is toxicity, cell-based. A digest of the protocol:
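Monocytes were adherence-isolated from seronegative PBMC and differentiated in DMEM with 10% human AB serum. Cells were infected with the R5 subtype F primary isolate (PBMC-grown). Antiviral effect was taken versus DMSO-treated controls. Toxicity was measured in parallel by MTT. The index is mean TC50 divided by mean EC50, from in-house experiments, n = 3.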

Series [8] has as its system MDM. Put plainly: Inhibition of Vpu ion channel in 0.01 MOI HIV1 Ba-L infected in 7 days differentiated human MDM cells assessed as number of gag copy. As to conditions: Human immunodeficiency virus 1. In kind it is cell-based. Put shortly:
(§1)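 MDM differentiated for 7, 10 or 14 days were infected with HIV-1 Ba-L across a range of MOIs, washed three times with PBS and cultured 7 days with 10 μM compound or equal-volume DMSO. On day 7 postinfection, supernatant RT activity was measured (and infectivity on TZM-bl cells). Cell lysates went to real-time PCR for LTR-gag DNA, normalised to albumin copies.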

Series [9] concerns MDM. Put plainly: Inhibition of Vpu ion channel in 0.01 MOI HIV1 Ba-L infected in 10 days differentiated human MDM cells assessed as number of gag copy. In kind it is cell-based. The settings on record: Human immunodeficiency virus 1. Put shortly: as §1
Series [10] concerns MDM. The series is described as follows: Inhibition of Vpu ion channel in 0.05 MOI HIV1 Ba-L infected in 14 days differentiated human MDM cells assessed as number of gag copy. In kind it is cell-based. The settings on record: Human immunodeficiency virus 1. Put shortly: as §1
For series [11], the system named is MDM. Put plainly: Inhibition of Vpu ion channel in 0.001 to 3 MOI HIV1 Ba-L infected in 7-14 days differentiated human MDM cells assessed as virus inhibition rate measured after 7 days. In kind it is cell-based. As to conditions: Human immunodeficiency virus 1. Put shortly: as §1
The subject of series [12] is MDM. The series is described as follows: Inhibition of Vpu ion channel in 0.001 MOI HIV1 Ba-L infected in 10 days differentiated human MDM cells assessed as viral inhibition by TZM-bl infectivity assay. In kind it is cell-based. As to conditions: Human immunodeficiency virus 1. A digest of the protocol:
as §1

Series [13] relates to MDM. The series is described as follows: Inhibition of Vpu ion channel in 0.05 MOI HIV1 Ba-L acutely infected in 14 days differentiated human MDM cells assessed as reverse transcriptase activity after 21 days relative to control. In kind it is cell-based. The settings on record: Human immunodeficiency virus 1. A digest of the protocol:
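Day 14 MDM were acutely infected with HIV-1 Ba-L at MOI 0.05 for 3 h, washed three times with PBS, then cultured a further 7 days in DMEM10+ with 10 μM compound or equal DMSO. Virus release was measured as supernatant RT activity on day 21 of culture, relative to DMSO controls.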

In series [14] the test system is MDM. Put plainly: Inhibition of Vpu ion channel in 0.05 MOI HIV1 Ba-L chronically infected in 14 days differentiated human MDM cells assessed as viral inhibition measured after treatment at 11 th day postinfection. In kind it is cell-based. As to conditions: Human immunodeficiency virus 1.
For series [15], the system named is MDM. The series is described as follows: Inhibition of Vpu ion channel in 0.05 MOI HIV1 Ba-L chronically infected in 7 days differentiated human MDM cells assessed as reverse transcriptase activity after 21 days. In kind it is cell-based. As to conditions: Human immunodeficiency virus 1. A digest of the protocol: (§2)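 Chronic infection model: MDM were incubated with HIV-1 Ba-L for 3 h and left 7 days unwashed, then washed three times and given a single 10 μM dose (DMSO control). Supernatants were sampled routinely for RT activity. In the washout arm, compound was removed and cells kept drug-free for an additional 20 days.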

For series [16], the system named is MDM. Put plainly: Inhibition of Vpu ion channel in 0.05 MOI HIV1 Ba-L chronically infected in 10-14 days differentiated human MDM cells assessed as viral inhibition after 1 day relative to control. In kind it is cell-based. As to conditions: Human immunodeficiency virus 1. Put shortly: as §2
The test system of series [17] is MDM. Put plainly: Inhibition of Vpu ion channel activity in 0.05 MOI HIV1 Ba-L chronically infected in 7-14 days differentiated human MDM cells assessed as viral inhibition measured after 7 days. In kind it is cell-based. As to conditions: Human immunodeficiency virus 1. Put shortly:
(§3)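 Day 14 MDM from 3 seronegative donors were infected with HIV-2, or with HIV-1 Ba-L as a positive control, at MOI 0.05 for 7 days. Cells were then washed free of extracellular virus and cultured ± 10 μM compound for a further 7 days. Day 28 supernatants were assayed for RT activity by chemiluminescent ELISA, with recombinant RT as the standard.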

Series [18] concerns Human immunodeficiency virus 2. The series is described as follows: Antiviral activity against 0.05 MOI HIV2 chronically infected in 7-14 days differentiated human MDM cells assessed as viral inhibition measured after 7 days. In kind it is functional, organism-based. A digest of the protocol: as §3
The subject of series [19] is Human immunodeficiency virus 2. The series is described as follows: Antiviral activity against 0.05 MOI HIV2 noncytopathic strain chronically infected in 7-14 days differentiated human MDM cells assessed as viral inhibition measured after 7 days. In kind it is functional. A digest of the protocol: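 Day 14 MDM from three seronegative donors were infected at MOI 0.05 for 7 days, then washed free of extracellular virus. Cultures then ran a further 7 days with or without 10 μM BIT225, from day 21. Day 28 supernatants were assayed by RT activity ELISA. Percent inhibition was taken versus untreated controls, as mean of three donors.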

Series [20] concerns Human immunodeficiency virus 1. The series is described as follows: Antiviral activity against HIV1 Ba-L in human MDM assessed as inhibition integration of virus to host cell genome at 0.3125 to 10 uM. In kind it is functional, organism-based.
Series [21] deals with MT2. Put plainly: Inhibition of Vpu ion channel in 0.05 MOI HIV1 infected in MT2 cells assessed as viral inhibition measured after 7 days by […]. The settings on record: Human immunodeficiency virus 1.
Series [22] deals with PBMC. Put plainly: Inhibition of Vpu ion channel in 0.05 MOI HIV1 NL4-3 infected in human PBMC cells assessed as viral inhibition measured at 5 uM after 7 days by […]. As to conditions: Human immunodeficiency virus 1.
Series [23] relates to PBMC. Put plainly: Inhibition of Vpu ion channel in 0.05 MOI HIV1 NL4-3 infected in human PBMC cells assessed as viral inhibition measured at 10 uM after 7 days by […]. As to conditions: Human immunodeficiency virus 1.

Activity calls are given as the source filed them. No cut-off for these calls is given here. A value given as a limit tells only on which side of the number the result lay.

As usually defined, the EC50 is the midpoint of the concentration-response curve. By inhibition is commonly meant the drop in the measured response relative to a control, in per cent. As to `Cn1cc(-c2cccc3cc(C(=O)NC(=N)N)ccc23)cn1`, the Activity in [1] was 40 µM; in [2], “Non-toxic”; in series [8] it was 1160; in series [9], 1380; in series [13], < 6 U/ml; in series [15] it was < 2 U/ml. In addition, the EC50 in [3] worked out at 14.4 µM; in series [4] it was 42.2 µM; in series [5], 5.1 µM. In addition, the selectivity ratio came to 126 in [6] and 111 in series [7]. For the same molecule, the outcome in series [10] and in series [11] was Active. Besides, the inhibition came to 98.1% in [12]; 86.3% in series [14]; 60.7% in series [16]; 66.6% in series [17]; 38.8% in series [21]; 25.7% in series [22]. The inhibition in [23] was 56.8%. Also, the outcome in series [18] and in [20] was inactive. The “inhibition (INH)” value in series [19] is reported as 13.4%.
